A short description of data set [1]: Transwell permeability assay across caco-2 monolayers. The settings on record: human, Caco-2. In kind it is in vitro ADME, human. A digest of the protocol:
(§1)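 Caco-2 monolayers in transwells were used to measure apical-to-basal absorption (PappA–B) and basal-to-apical secretion (PappB–A). Efflux ratio was calculated as PappB–A/PappA–B. Runs were made with or without ABC transporter inhibitors (FTC for ABCG2, verapamil for ABCB1), with vinblastine as an ABCB1 reference substrate.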
For orientation: Caco-2 cells form a polarised layer with tight junctions and transporters.

In data set [2] the test system is Ki-67. The settings on record: after 5 days of treatment; ref Li et al, 2012; cited from earlier work.
Data set [3] is described as follows: Metabolic stability in mouse S9 fractions. In kind it is in vitro ADME. The settings on record: 60 min incubation with NADPH and mouse S9 fractions.
The subject of data set [4] is caspase 3/7 activity in HCT-116 cells. The data set is described as follows: Caspase 3/7 assay. Type of data set: cell-based, human. The settings on record: 24 h. A digest of the protocol: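 Treated cells were transferred to opaque plates and incubated 1 h with a luminogenic caspase 3/7 reagent. Luminescence on a microplate counter gave caspase 3/7 activity, normalised to protein content.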

In data set [5] the test system is caco-2 monolayers. The data set is described as follows: Transwell permeability assay across caco-2 monolayers. In kind it is in vitro ADME, human. The conditions noted are these: compounds tested at 10 μM. The procedure, abridged:
as §1

Data set [6] has as its system A2780^AD cells, overexpressing ABCB1. The data set is described as follows: Growth inhibition in doxorubicin-resistant A2780AD cells vs parental A2780. In kind it is cell-based.

Consider `CC[C@]1(O)C[C@@H]2CN(CCc3c([nH]c4ccccc34)[C@@](C(=O)OC)(c3cc4c(cc3OC)N(C)[C@H]3[C@@](O)(C(=O)OC)[C@H](OC(C)=O)[C@]5(CC)C=CCN6CC[C@]43[C@@H]65)C2)C1` [vinblastine], for which the efflux ratio at 10 μM in data set [1] turned out to be 8.

For `CO[C@H]1C[C@@H]2CC[C@@H](C)[C@@](O)(O2)C(=O)C(=O)N2CCCC[C@H]2C(=O)O[C@H]([C@H](C)C[C@@H]2CC[C@@H](OCCO)[C@H](OC)C2)CC(=O)[C@H](C)/C=C(\C)[C@@H](O)[C@@H](OC)C(=O)[C@H](C)C[C@H](C)/C=C/C=C/C=C/1C` [everolimus], the “Decrease in Ki-67” value in data set [2] was 1.6 fold.

For `CC[C@H](CO)Nc1nc(NCc2ccccc2)c2ncn(C(C)C)c2n1` [roscovitine], the Parent compound remaining in data set [3] is under 10%.

Regarding `CC(C)c1cnn2c(NCc3ccccc3)cc(NCCCCCCN)nc12` [BS-181], the “Caspase 3/7 activity” value in data set [4] is recorded as “only at the highest concentration tested”. Moreover, in data set [5], the “Permeability PappA–B across caco-2 cells” value is “poorly absorbed”. In data set [6], the “Potency in A2780^AD cells compared with parental A2780” value is given as “equipotent”.

As usually defined, the efflux ratio is the permeability from basolateral to apical divided by that in the opposite direction, in the common usage.
